# Source: PubChem BioAssay (several laboratories)
# In the library only some 1.2% were active in any assay of this set; here they are far more common.
# HMGR II inh: inhibitors of E. faecalis class II HMGR, primary screen, biochemical, Enterococcus faecalis. HMG-CoA reductase (Enterococcus faecalis, mvaE). purified E. faecalis HMGR, NADPH absorbance 340 nm kinetic. inhibition, % at 10 µM. hit rate 0.41% among 190,000. AID 1066, 2008;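 active = inhibition above a set limit, the median over all tested compounds plus 3 SD, cut at about 9.5% in these data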;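 note: enzyme runs in reverse so mevalonate oxidation gives rising NADPH absorbance; 0% = complete reaction with DMSO and 100% = background rate lacking mevalonate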
# TNAP inh no acc: human TNAP enzyme inhibitors, primary screen, biochemical, luminescent, no phosphate acceptor, uHTS | Alkaline phosphatase, tissue-nonspecific isozyme (Homo sapiens), P05186 | hit rate 0.26% among 200,000 | purified TNAP, CDP-star luminescence, 30 min | inhibition, % at 20 µM;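 active = tissue-nonspecific alkaline phosphatase inhibition above about 50% at 20 µM in the single-dose screen, limit read from the data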;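 note: 0% = DMSO negative control and 100% = EDTA positive control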
# Target sequence (P05186 whole entry, looked up): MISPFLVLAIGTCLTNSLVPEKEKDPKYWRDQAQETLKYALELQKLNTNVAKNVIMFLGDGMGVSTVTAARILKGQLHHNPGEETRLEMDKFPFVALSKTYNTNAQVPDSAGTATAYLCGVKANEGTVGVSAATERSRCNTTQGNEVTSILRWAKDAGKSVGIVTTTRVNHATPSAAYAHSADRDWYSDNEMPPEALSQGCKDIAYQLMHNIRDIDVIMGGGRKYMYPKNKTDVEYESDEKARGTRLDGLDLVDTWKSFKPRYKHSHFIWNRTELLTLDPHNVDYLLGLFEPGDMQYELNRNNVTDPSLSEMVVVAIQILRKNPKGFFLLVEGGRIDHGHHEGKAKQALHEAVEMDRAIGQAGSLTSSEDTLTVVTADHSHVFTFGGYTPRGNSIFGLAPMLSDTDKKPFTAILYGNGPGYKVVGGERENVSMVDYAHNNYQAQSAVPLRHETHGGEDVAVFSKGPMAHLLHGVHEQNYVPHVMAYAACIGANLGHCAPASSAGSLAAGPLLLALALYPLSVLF
# TNAP inh hiacc: human TNAP enzyme inhibitors, primary screen, biochemical, luminescent, high phosphate acceptor level, uHTS. hit rate 0.03% among 200,000. purified TNAP, CDP-star luminescence, 1 M DEA. AID 1135, 2008. Alkaline phosphatase, tissue-nonspecific isozyme (Homo sapiens), P05186. inhibition, % at 20 µM;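 active = over 50% inhibition of tissue-nonspecific alkaline phosphatase at 20 µM in the single-dose screen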;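 note: plate controls were DMSO wells for no effect and EDTA-quenched wells as full inhibition for full effect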
# INS promoter inh: inhibitors of insulin promoter-driven GFP, primary screen, imaging, TRM-6 cells (human fetal islet line), eGFP reporter, cell count. inhibition, % at 2 µM. hit rate 0.9% among 130,000. reporter expression induced with tamoxifen. AID 1273, 2008;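 active = inhibition above the mean plus 3 SD, with well images judged a real hit on visual review, cut at about 60% in these data, passing the limit was not always enough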
# TNAP act hiacc: TNAP activators at high phosphate acceptor level, primary screen, biochemical, luminescence, uHTS | 200,000 tested, under 10 active | purified TNAP, CDP-star luminescence, 1 M DEA, 30 min; stronger effect = higher value; 0 = EDTA background, 1 = DMSO-only activity | activation factor at 20 µM;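 active = activation factor at least 2 at 20 µM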
#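 system = human TNAP | amount = enzyme diluted 1/800 final | reagent = 100 µM CDP-star substrate | signal = luminescent substrate turnover signal | dosing = one dose, 20 µM | benchmarks = EDTA negative control, DMSO positive control | measure = activation factor | timing = 30 min reaction, room temperature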
# * hit, by the source's call; ? = inconclusive; · = no result shown.
SMILES,HMGR II inh,TNAP inh no acc,TNAP inh hiacc,INS promoter inh,TNAP act hiacc
Cc1ccc(S(=O)(=O)N(C)c2ccc(C(=O)N3CCCCC3)cc2)cc1,2,-11,-6,-41,1.1
COc1ccc(-c2nc(N3CCC(C)CC3)[nH]c(=O)c2C#N)cc1,-2,-10,-4,71*,1
c1ccc(CSc2ccc(-c3ccccn3)nn2)nc1,-4,54*,0,-50,1
Cc1ccc(/C=C/C(=O)O)cc1S(=O)(=O)NCCCO,22*,-9,-2,-19,1
COc1ccccc1NC(=O)Cc1noc(CSc2n[nH]c(N)n2)n1,-4,-6,1,·,1
COc1cc(C2NC(=O)NC(c3ccccc3)=C2C(C)=O)cc(Cl)c1OCC(=O)O (stereo unspecified),14*,-11,-4,-71,1
Cn1nc(C(=O)NCc2cccnc2)c2ccccc2c1=O,0,-8,-8,-224,1.1
O=C(/C=C/Nc1ccc(F)cc1F)c1ccco1,-7,-11,-2,·,1
CC1CC(C)(C)NC(=S)N1CCCC(=O)Nc1ccc2c(c1)OCCO2 (stereo unspecified),-7,-7,-1,·,1
COc1ccc(NC(=O)CSc2nccn2C)cc1S(N)(=O)=O,10*,-4,2,-29,1
COc1ccc(-c2csc(N3C(=O)C4C5c6ccccc6C(c6ccccc65)C4C3=O)n2)cc1 (stereo unspecified),-6,-9,-4,8,1
O=C(NCCOc1ccccc1Cl)C(=O)c1c[nH]c2ccccc12,17*,-3,-2,0,1
CCNS(=O)(=O)c1cc(OC)c(Cl)cc1OC,-5,-2,-2,29,1
COC(=O)C1=C(C)N=C2SC(C#N)=C(N)N2C1c1ccc(OC)cc1 (stereo unspecified),-3,3,-2,·,1
CCn1c(-c2ccc(C)cc2)n[nH]c1=S,-2,52*,3,-11,1
CC(C)OC(=O)c1c(NC(=O)CCC(=O)O)sc2c1CCCCC2,-2,-6,-1,67*,1
CCOC(=O)c1c(C)nc(-c2ccccc2)nc1NC(=O)CC,-9,-3,-2,71*,1
COc1ccc(C2=NOC(C(=O)Nc3ccc4c(c3)OCO4)C2)cc1OC (stereo unspecified),-1,-16,-4,·,1
CN(Cc1ccc(O)cc1)C1CCCCC1,-1,-14,-6,92*,1.1
Cc1ccccc1CS(=O)(=O)c1nnc([C@H](CC(C)C)NC(=O)OC(C)(C)C)o1,-2,-11,-5,42,1.1
COc1ccc(CNC(=O)c2cc(-c3ccncc3)nc3c(C)cc(C)cc23)cc1OC,1,2,-3,·,1
COc1ccc(C2=[N+](C)CCn3cccc32)c(OC)c1,0,-6,-1,-8,1
COc1ccc(NC(=O)C(c2cc3c(cc2[N+](=O)[O-])OCO3)N(C)c2ccccc2)cc1 (stereo unspecified),-2,14,1,-11,1
COc1ccc(C(=O)C2CCCN(C(=O)c3n[nH]c4c3CCCC4)C2)cc1OC (stereo unspecified),1,60*,-3,·,1
CCn1c(-c2nn(C)c(C)c2Cl)n[nH]c1=S,11*,9,-3,?,1
SMILES,HMGR II inh,TNAP inh no acc,TNAP inh hiacc,INS promoter inh,TNAP act hiacc
O=C(CNC(=O)c1ccco1)N/N=C/c1c[nH]c2ccccc12,9.7*,-8,-4,26,1
CC1=C(C(=O)Nc2ccccc2)C(c2ccccc2[N+](=O)[O-])NC(=O)N1 (stereo unspecified),-3,-6,0,0,1
C/C=C/CSc1nc2c(c(=O)[nH]c(=O)n2C)n1CCC,-1,-16,-8,82*,1.1
CC(C(=O)O)N1C(=O)c2ccccc2C1=O (stereo unspecified),12*,-14,-6,37,1.1
Cc1ccc(/C=N/Nc2ccc3c(C(F)(F)F)cc(C(F)(F)F)nc3n2)cc1,2,14,3,71*,1
CCNC(=O)c1c(NC(=O)C2COc3ccccc3O2)sc2c1CCCC2 (stereo unspecified),-2,-8,0,-27,1
CC(=O)Nc1cc(-c2ccc(F)cc2)[nH]n1,2,91*,2,-50,1
C=CCn1cnc2c(c1=O)c1nc3ccccc3nc1n2-c1ccccc1,·,-6,-2,·,1
CCOc1nc(NC(=O)NS(=O)(=O)c2cccc(Cl)c2)nc(-c2ccccc2)n1,-4,-6,-5,59,1.1
CCc1ccc(NC(=S)N2CCCCCCC2)cc1,3,-6,-8,79*,1.1
O=C(O)c1ccc(Sc2nnnn2-c2ccccc2)c([N+](=O)[O-])c1,-6,-8,-6,12,1.1
Cc1cc(C)cc(-n2nc(C)cc2N)c1,-5,-3,-2,72*,1
N#CCCN1CCN(CCC#N)CC1,2,-13,-5,-43,1.1
N#CCCN1CCNCC1,-3,-6,0,68*,1
COC(=O)c1ccccc1NC(=O)CSc1nnc(CNS(=O)(=O)c2ccc(C)cc2)n1C,14*,-3,-1,-6,1
CC(O)C(C(=O)OCc1ccc([N+](=O)[O-])cc1)N1C(=O)c2ccccc2C1=O (stereo unspecified),-4,-5,-2,62*,1
COc1ccc2c(OC)cc(-c3ccccc3)nc2c1,1,-6,1,100*,1
CCn1nc(C)c(/C=N/NC(=O)c2ccc3c(c2)c(C)c(C)n3Cc2ccccc2)c1C,-4,-223,-51,·,1.5
Cc1cc(C)n(-c2nc3ccccc3s2)n1,2,-14,-4,-7,1
O=C(Nc1ccc(N2CCN(C(=O)c3ccco3)CC2)c(Cl)c1)c1cccnc1,-7,-10,0,·,1
COc1ccc2c(c1)SCC/C2=C\CN1C(=O)CCC1=O,-3,-5,2,-40,1
O=C(NCCCn1ccnc1)Nc1ccc(Cl)c(Cl)c1,1,3,-2,-27,1
Cc1nc(S(=O)(=O)Cc2ccccc2Cl)nc2c1CCC2,1,-10,-3,73*,1
COc1c(S(=O)(=O)N2CCN(c3ccc(F)cc3)CC2)ccc(Cl)c1Cl,4,4,-9,74*,1.1
O=C(NCC1(N2CCCCC2)CCCCC1)C1CC(=O)N(c2ccc3c(c2)OCCO3)C1 (stereo unspecified),3,-11,-4,·,1
CC(C)N(C(=O)CSc1nnc(Cc2csc(Nc3ccccc3)n2)o1)C(C)C,-3,-7,-3,0,1
CCCCCCCCCOC(=O)C(CC(=O)O)N1CCOCC1 (stereo unspecified),0,-2,-3,68*,1
